ChEMBL document CHEMBL4680111, “Target Validation and Identification of Novel Boronate Inhibitors of the Plasmodium falciparum Proteasome” (J Med Chem, 2018)
Calls of active or inactive are those of the source. The calls are words filed in the database; no cut-off is given here.

Legend:
Plasmodium falciparum [1] = experiment: Inhibition of proteasome in Plasmodium falciparum trophozoite stage transfected with GFP-DD assessed as reduction in GFP-DD fusion protein degradation at 0.2 to 0.5 uM incubated for 3 hrs in absence of Shield-1 by Western blot analysis; conditions: dose 0.2-0.5 µM
Outline: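 GFP-DD reporter parasites were held in Shield-1 for 24 h, then washed out. Trophozoites at 5% hematocrit and 5% parasitemia were exposed to compound for 3 h at 37°C. Saponin-isolated parasites were lysed and blotted with anti-GFP (1:1000), with anti-PfBiP as loading control. Representative of four independent experiments.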

Plasmodium falciparum [2] = experiment: Inhibition of proteasome in Plasmodium falciparum trophozoite stage transfected with GFP-DD assessed as reduction in GFP-DD fusion protein degradation at 0.02 to 0.5 uM incubated for 3 hrs in absence of Shield-1 by Western blot analysis; conditions: dose 0.02-0.5 µM
Outline: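 GFP-DD reporter parasites were held in Shield-1 for 24 h, washed out, then treated as trophozoites (5% hematocrit, 5% parasitemia) with compound for 3 h at 37°C. […] Representative of four independent experiments.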

| Compound | inhibition (Plasmodium falciparum [1]) | inhibition (Plasmodium falciparum [2]) |
| --- | --- | --- |
| CC(=O)N1CCC[C@@H]1C(=O)N[C@@H](C)C(=O)N[C@@H](Cc1ccccc1)B(O)O | Active | – |
| CC(C)C[C@H](NC(=O)[C@H](Cc1ccccc1)NC(=O)Cc1ccc(O)cc1)B(O)O | – | Active |
